Assay outcomes deposited in PubChem by several laboratories.
The entries come from a sample that favours hits as a whole.
Redox H2O2 prof – compounds producing H2O2 with reducing agent – biochemical, NIH compound library profiling, artefact control for MLSCN library redox annotation, primary screen. DTT-dependent redox cycling H2O2, phenol red/HRP absorbance; 100% = 100 µM peroxide control, 0% = buffer. activation, % at 10 µM. hit rate 0.03% among 200,000. AID 878, 2007;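 active = activation of at least 50% relative to the plate's high and low controls in the primary single-dose screen; inactive = activation below 50%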;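 note: compound incubated with DTT at 0.8 mM final as the reducing agent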
Lmaj promast – Leishmania major promastigote growth inhibition, primary screen | Leishmania major promastigotes, resazurin fluorescence viability | inhibition, % at 10 µM | hit rate 9% among 200,000; in the data active = inhibition above about 50%;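 note: promastigotes grown with compound for 44 hours at 28 °C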
T cruzi repl – inhibitors of intracellular T. cruzi growth, primary screen, luminescence, NIH3T3 host cells; T. cruzi beta-gal in NIH3T3, 90 h; inhibition, % (concentration not given with the values); hit rate 1.4% among 300,000; AID 1885, 2009;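 active = mean inhibition across valid replicates above about 55%, limit read from the data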;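 note: signal also drops with host cell toxicity which is not excluded here; higher percent means less beta-gal luminescence so fewer parasites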
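compound dosing = single 50 nL compound addition per well in DMSO | material = NIH/3T3 host cells with β-galactosidase reporter T. cruzi | input = 5,000 host fibroblasts per well | timing = ≥90 h infection period, 3 h prior cell attachment | read-out basis = percent inhibition of parasite-derived β-gal signal | detection = GalScreen β-gal luminescence, detergent lysis, 60 min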
MPTP inh – mitochondrial permeability transition pore inhibitors, primary screen, biochemical, isolated mouse mitochondria, absorbance. Ca2+ swelling absorbance, 30 min. inhibition, % at 10 µM. hit rate 1.4% among 360,000. AID 602449, 2012;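 active = inhibition of 50% or more, scaled per plate between neutral and stimulator controls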
Hep lipid drop – inhibitors of hepatocyte lipid droplet formation, primary screen, imaging, high-throughput imaging, BODIPY stain | AML12 mouse hepatocytes, oleate lipid droplets | inhibition, % at 6.5 µM | hit rate 0.4% among 240,000 | AID 1656, 2009;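 active = lipid droplet intensity inhibited by at least 50%, with more than 500 cells counted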
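Test system: AML12 mouse liver cells; schedule: overnight exposure; technique: high-content imaging of BODIPY-stained droplets and DAPI nuclei; read-out: % inhibition of corrected integrated BODIPY droplet signal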
Lmaj promast 1uM – Leishmania major promastigote growth inhibition, confirmation, 1 µM repeat of primary hits | shares compounds with Lmaj promast | L. major promastigote growth, resazurin fluorescence, 48 h | inhibition, % at 1 µM | hit rate 13% among 1,100;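 active = inhibition above about 50% in both repeat tests, limit read from the data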
Of the large screens only hits and unclear results are named; the others gave an inactive call (follow-up assays come after a bar, where shown).

CCCc1c(C(=O)Nc2ccc(F)cc2F)cnn1-c1ccccc1	none (no result: Redox H2O2 prof, Lmaj promast, T cruzi repl)
Cc1cc(C(C)(C)C)cc(C)c1Cn1c2[n+](c3ccc(C(F)(F)F)cc31)CCCCC2	Lmaj promast 100, T cruzi repl 59 | Lmaj promast 1uM inactive
O=[N+]([O-])c1ccccc1S(=O)(=O)Oc1ccc(C(=S)N2CCOCC2)cc1	Lmaj promast 81 | Lmaj promast 1uM inactive
CN(C)CCC=C1c2ccccc2C=Cc2ccccc21	none (no result: Redox H2O2 prof, Lmaj promast, T cruzi repl, Hep lipid drop)
O=C(CN1CCCCC1)N1CCCc2c1c(=O)oc1ccc(OCc3ccccc3)cc21	Lmaj promast 67 | Lmaj promast 1uM inactive
c1ccc2c(c1)OC(CCCN1CCCCC1)c1ccccc1S2 (stereo unspecified)	Lmaj promast 99.9 | Lmaj promast 1uM 94.8
Cc1cccc(C)c1NC(=O)CNC(=O)C(C)N(C)CC(=O)Nc1ccc(F)cc1 (stereo unspecified)	none (no result: Redox H2O2 prof, Lmaj promast, T cruzi repl, Hep lipid drop)
CN(C)CCCN=c1cc(-c2ccccc2)oc2ccc(Cl)cc12	Lmaj promast 100 (no result: T cruzi repl) | Lmaj promast 1uM 89
Cc1ccc(-n2nc(-c3cccs3)cc2C(=O)NCC2CCCO2)c(C)c1 (stereo unspecified)	Lmaj promast 92 | Lmaj promast 1uM inactive
CCn1c(SCC(=O)N2CCOCC2)nc2oc3c(Cl)cc(Cl)cc3c(=O)c2c1=O	Lmaj promast 72.2 (no result: MPTP inh, Hep lipid drop) | Lmaj promast 1uM inactive
O=C1CCc2cc(S(=O)(=O)NC3CCCCC3)cc3c2N1CC3	none (no result: Redox H2O2 prof, Lmaj promast, Hep lipid drop)
CC(C)(C)c1ccc(-n2nc(C#N)c(Cl)cc2=O)cc1	Lmaj promast 101, T cruzi repl 66 | Lmaj promast 1uM 92
O=S1(=O)N=C(Nc2ccc(O)c(CN3CCCCC3)c2)c2ccccc21	Lmaj promast 55 (no result: Hep lipid drop) | Lmaj promast 1uM inactive
O=C(Nc1ccccc1-c1nc2ccccc2s1)c1cccnc1	Lmaj promast 95 | Lmaj promast 1uM inactive
Cc1ccc2c(C(=O)CN3CCSCC3)c(C)[nH]c2c1	none (no result: T cruzi repl)
C(=C/c1nccc2c1[nH]c1ccccc12)/c1ccc2c(c1)OCO2	Lmaj promast 96 | Lmaj promast 1uM inactive
Cc1cc2nc3c(nc2cc1C)C1(C(=O)N(C)C)CCC3(C)C1(C)C (stereo unspecified)	Lmaj promast 94 | Lmaj promast 1uM inactive
CSc1c(CC(=O)Nc2ccccc2)n(C)c2ccccc12	none (no result: Redox H2O2 prof, Lmaj promast)
Cc1nc2ccc(Cl)cc2c(-c2ccccc2F)c1CC(=O)O	Lmaj promast 62.5 | Lmaj promast 1uM inactive
CC(C)N(C(=O)[C@H]1CC(CC(=O)NCc2cccc(C(F)(F)F)c2)C(=O)N2CCc3c([nH]c4ccccc34)[C@]12C)C(C)C (stereo partly specified)	none (no result: Redox H2O2 prof, Lmaj promast, T cruzi repl, Hep lipid drop)
Cc1cc(=O)c2cccc(Br)c2[nH]1	none
CCc1noc(C)c1C(=O)Nc1cc(S(=O)(=O)N2CCOCC2)ccc1OC(C)C	none (no result: Redox H2O2 prof, Lmaj promast, Hep lipid drop)
CSc1nc2ccccc2nc1N(C)S(=O)(=O)c1ccc(C)cc1	none (no result: Redox H2O2 prof, Lmaj promast)
COc1cc(C(=O)OCC(=O)NC2CC2)ccc1OCCC(C)C	none (no result: Redox H2O2 prof, Lmaj promast, T cruzi repl, Hep lipid drop)
CCC(=O)c1ccc(OCCn2cnc3ccccc32)cc1	none (no result: Hep lipid drop)
O=C(Nc1nc(-c2cccc([N+](=O)[O-])c2)cs1)C(c1ccccc1)c1ccccc1	Lmaj promast 59 | Lmaj promast 1uM inactive
O=C(C[n+]1cc(-c2ccc(Cl)cc2)n2c1CCC2)Nc1nc(-c2ccccc2)cs1	none (no result: Redox H2O2 prof, Lmaj promast)
O=C(NNC1=C(C(=O)C(F)(F)F)CCC1)c1cccc(O)c1	none
CC1=C(C(=O)N2CCCCCC2)CC(CC(=O)NC2CCCC2)C(=O)N1CCC1=CCCCC1 (stereo unspecified)	none (no result: Redox H2O2 prof, Lmaj promast, T cruzi repl, Hep lipid drop)
CC(C)C[C@H](NC(=O)OC(C)(C)C)C(=O)N/N=C/C1=Cc2ccccc2OC1C (stereo partly specified)	Lmaj promast 98.1, T cruzi repl 68.6 | Lmaj promast 1uM inactive
Cc1nn(Cc2ccc(Cl)cc2)c(=O)n1N(C)c1ncc(C(F)(F)F)cc1Cl	Lmaj promast 94 | Lmaj promast 1uM inactive
CC(C)Cn1c(N)c(C(=O)CSc2ccccc2)c(=O)n(C)c1=O	Lmaj promast 51.2 | Lmaj promast 1uM inactive
O=c1oc2ccccc2nc1/C=C(O)/C=C\c1ccccc1	Lmaj promast 99 | Lmaj promast 1uM inactive
COc1cc(CNCc2cccs2)ccc1OCc1ccccc1	Lmaj promast 99 (no result: Hep lipid drop) | Lmaj promast 1uM 92
CCN(CC)CCOc1cc2c(nn1)Oc1ccccc1N2C	Lmaj promast 100 (no result: Hep lipid drop) | Lmaj promast 1uM inactive
CCC(=O)NC(c1ccc(C)cc1)c1cc(Cl)c2cccnc2c1O (stereo unspecified)	none (no result: Redox H2O2 prof, Lmaj promast, T cruzi repl, Hep lipid drop)
CCN1CCCC1CN=Cc1c(O)n(-c2ccccc2)c(=O)c2ccccc12 (stereo unspecified)	Lmaj promast 55.4 | Lmaj promast 1uM inactive
COc1cc(Cl)ccc1NC(=O)COc1ccccc1C(=O)N1CCN(c2ccc(O)cc2)CC1	Lmaj promast 62.8 (no result: Hep lipid drop) | Lmaj promast 1uM inactive
O=C(O)C1CCCCC1C(=O)Nc1ccc(S(=O)(=O)N2CCCC2)cc1 (stereo unspecified)	none (no result: Redox H2O2 prof, Lmaj promast)
Cc1cc2c(c(=O)o1)C(C(C)C)C(C#N)=C(N)O2 (stereo unspecified)	none (no result: Hep lipid drop)
Cc1nc2cc(Cl)c(Cl)cc2n1-c1ccccn1	none (no result: Redox H2O2 prof, Lmaj promast, Hep lipid drop)
COc1ccc(S(=O)(=O)N(C)C[C@H]2Oc3c(NC(=O)CCC(F)(F)F)cccc3C(=O)N([C@H](C)CO)C[C@@H]2C)cc1	none (no result: Redox H2O2 prof, Lmaj promast, T cruzi repl, Hep lipid drop)
CCOC(=O)c1ccc(N2C(=O)c3n[nH]c(-c4ccco4)c3C2c2cccc([N+](=O)[O-])c2)cc1 (stereo unspecified)	Lmaj promast 96.5 | Lmaj promast 1uM inactive
O=C(O)/C=C/c1ccc([N+](=O)[O-])o1	none
CCCc1n[nH]c2c1/C(=N/O)CC(c1ccccc1)C2 (stereo unspecified)	Lmaj promast 80.9 | Lmaj promast 1uM 59.1
S=C(NCc1ccco1)Nc1ccc(Cl)cc1	none
Cc1ccc(O)c(-c2cc(-c3ccccc3C)[nH]n2)c1	Lmaj promast 55 | Lmaj promast 1uM inactive
Cc1ccc(SCc2nc3ccccc3n2CC(=O)Nc2ccccc2)cc1	none (no result: Hep lipid drop)
O=C(NC(=S)N1CCCc2ccccc21)c1ccccc1	none (no result: Hep lipid drop)
Cc1nc(Oc2ccccc2)c2ccccc2n1	Lmaj promast 56.6 | Lmaj promast 1uM inactive
COc1ccc(NC(=O)COC(=O)CCc2ccccc2)c(OC)c1	none (no result: Redox H2O2 prof, Lmaj promast)
CC1CCCN(CC(O)COCc2ccc3c(c2)OCO3)C1 (stereo unspecified)	none
O=C(Cc1ccc(Cl)cc1)NC1CCCCCC1	none (no result: Redox H2O2 prof, Lmaj promast)
CN1CCN(c2ncnc3c2sc2nc(N4CCOCC4)c4c(c23)CCC4)CC1	none (no result: T cruzi repl, MPTP inh, Hep lipid drop)
O=C(c1sc2ccccc2c1Cl)N(Cc1ccccc1Cl)C1CCS(=O)(=O)C1 (stereo unspecified)	Lmaj promast 100 (no result: Hep lipid drop) | Lmaj promast 1uM inactive
COc1ccc(N2C3=[N+](CC2(C)O)c2ccccc2CC3)cc1 (stereo unspecified)	Lmaj promast 90.0 (no result: Hep lipid drop) | Lmaj promast 1uM inactive
Clc1ccc(-c2nnc(-c3ccco3)nc2N2CCCCC2)cc1	Lmaj promast 64.4 | Lmaj promast 1uM inactive
CCSC1=N/C(=C\c2ccc(C)s2)C(=O)S1	Lmaj promast 83 | Lmaj promast 1uM inactive
O=C(NCCOc1ccccc1)C1CCC(=O)N(CCCN2CCOCC2)C1 (stereo unspecified)	none (no result: Redox H2O2 prof, Lmaj promast)
CCOC(=O)C1(Cc2ccccc2C(F)(F)F)CCN(C(=O)c2cc(C(C)=O)n[nH]2)CC1	none
